A selection: hits, their analogues and other compounds. The true share with any hit is near 11%.
Diaphorase act = compounds boosting diaphorase resazurin reduction – biochemical, uHTS, resorufin fluorescence, counter-screen for diaphorase-coupled primary assays, primary screen; 190,000 compounds, 0.005% hits; Diaphorase/resazurin coupled assay, 16 min; hits give high values; 1 = vehicle wells, 0 = NADH-free wells; activation factor at 20 µM;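 active = diaphorase activity raised at least twofold by the compound at 20 µM; inactive = activation factor below 2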
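test system = bacterial diaphorase enzyme (C. kluyveri) | quantity = enzyme 0.07 U/mL final | reagent = NADH substrate 0.114 mM plus resazurin dye 0.1 mM, final | incubation = 16 min enzyme reaction, ambient temperature | buffer or medium = HEPES pH 7.4 buffer with MgCl2 and Tween 20 | signal = fluorescence of resorufin, 544 nm excitation, 590 nm emission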
Lmaj promast = Leishmania major promastigote growth inhibition, primary screen. Leishmania major promastigotes, resazurin fluorescence viability. inhibition, % at 10 µM. 200,000 compounds, 9% hits;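 note: promastigotes grown with compound for 44 hours at 28 °C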
WT yeast gro inh = growth inhibition of WT strain, primary screen, mitochondrial fusion inhibitor project, WT and mutant strains, chemical genetic; mitochondrial fusion phenotypic screen; inhibition, % at 10 µM; 190,000 compounds, 2.1% hits; AID 1362, 2008; in the data active = inhibition above about 58%; tested in S. cerevisiae
G6PDH CS = L. mesenteroides G6PDH inhibitors, counter-screen for G6PDH-coupled screening assays, biochemical, Leuconostoc mesenteroides enzyme; glucose-6-phosphate dehydrogenase [Leuconostoc mesenteroides]; Purified L. mesenteroides G6PDH, diaphorase/resazurin coupled fluorescence, 45 min; inhibition, % at 5 µM; 200,000 compounds, 0.12% hits; AID 1020, 2008
Diaph inh CS = diaphorase inhibitors and chemical oxidizers, primary screen, counter-screen for diaphorase-coupled primary assays, biochemical, uHTS, resorufin fluorescence; diaphorase resazurin-to-resorufin fluorescence, NADH, 16 min; bacterial (C. kluyveri) enzyme, not human; inhibition, % at 20 µM; 190,000 compounds, 0.69% hits; AID 1217, 2008;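 active = primary screen inhibition at 20 µM above a set limit, cut at about 50% in these data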
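material = Clostridium kluyveri diaphorase enzyme | amount = 0.14 U/mL diaphorase, enzyme working solution | schedule = incubation 16 min, room temperature | detection = fluorescence of resorufin formed from resazurin, Ex 544/Em 590 nm | benchmarks = positive control minus NADH, DMSO neutral control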
Each line names hits and unclear results; the compound was inactive in the other large screens. Cut-off read from the data, not from the text of the source, unless noted: active = inhibition above about 50%; inactive = the rest.

C/C(CC(=O)NC1CCCC1)=N\NC(=O)c1ccc([N+](=O)[O-])c(Cl)c1	none
CC1CC(OCC(O)CN2CCN(Cc3ccccc3)CC2)CC(C)(C)C1 (stereo not drawn)	Lmaj promast 92.7
O=[N+]([O-])c1ccc(Nc2nc(N/N=C\c3ccc4c(c3)OCO4)nc(N3CCCCC3)n2)cc1	Lmaj promast 100
COc1cccc(-c2nc(CS(=O)(=O)CC(=O)NCCC(C)C)c(C)o2)c1	none
CC(NC(=O)CCc1ccc(S(=O)(=O)NC2CCCCC2)cc1)c1ccccc1 (stereo not drawn)	Lmaj promast 96
Cn1cccc1/C=N/NC(=O)c1ccco1	none
CS(=O)(=O)c1ccc(Cl)c(NC(=O)C2CC(=O)N(Cc3ccccc3)C2)c1 (stereo not drawn)	none
O=C1c2cccc(OCC(=O)N3N=C(c4cccs4)CC3c3ccc(F)cc3)c2CCN1Cc1cccnc1 (stereo not drawn)	Lmaj promast 85

Compound activity deposited in PubChem by several laboratories.
